# Data: paper PMC4100325 (Journal of toxicology and environmental health. Part A, 2014)
# What was measured:
# [1] = tested on: cytochrome c reduction in liver homogenates; conditions: SOD added to assay mixture of liver homogenate; ref Hassoun and Dey, 2008; cited from earlier work
# [2] = tested on: DNA single strand breaks in the livers of mice; experiment: DNA single strand breaks; format: in vivo, B6C3F1 male mice; conditions: for intercept of regression DNA-SSBs vs Dose / slope of regression DNA-SSBs vs Dose: DNA-SSBs as elution rate constant k; for slope of regression DNA-SSBs vs Dose: dose mg/kg/day; for effect on DNA SSB in livers: gavage daily for 13 weeks
# Method in brief: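 Male B6C3F1 mice (6/group) were gavaged daily for 13 weeks with test compound in distilled water (pH 7) and killed 24 hr after the last dose. Liver was homogenised 25% w/v in KCl/NaCl/spermine/spermidine/sucrose/EDTA/EGTA/Tris/PMSF/2-mercaptoethanol buffer and spun at 3000 g to get nuclei. These were lysed on 5 µm filters (2% SDS, 25 mM EDTA, pH 10.3, 20 min), then eluted at pH 12.3 into seven 3 ml fractions. DNA was read by diaminobenzoic acid fluorescence (436/521 nm). k = −2.3 × slope of log10 %DNA retained vs eluate volume.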
# liver = conditions: subchronic studies; ref Hassoun et al. 2010a; cited from earlier work
# [3] = liver/body weight ratio after subchronic gavage exposure; format: in vivo, B6C3F1 male mice; conditions: mean ± SD
# Method in brief: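 Male B6C3F1 mice arrived at 6 weeks (~20 g) and were given test compound or water vehicle (pH 7) by daily gavage for 13 weeks, 6/group. Body weights were taken weekly. Animals were killed 24 hr after the last dose (CO2, cervical dislocation) and livers were weighed. Data are means ± S.D.; one-way ANOVA with Tukey post-hoc test.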
# [4] = tested on: superoxide anion (SA) production in the livers of mice; experiment: superoxide anion; format: in vivo, B6C3F1 male mice; conditions: for slope of regression SA vs Dose: SA as nmoles cytochrome c reduced/ min/ mg protein, dose mg/kg/day; for effect on SA production in livers: gavage daily for 13 weeks
# Method in brief: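 After 13 weeks of daily gavage (test compound, aqueous pH 7; 6 mice/group), liver was homogenised 10% w/v in Tris-KCl, pH 7.4. Homogenate was incubated with 45 nmol cytochrome c in PBS, pH 7.2, for 15 min at 37°C. The reaction was stopped on ice and centrifuged, and the supernatant was read at 550 nm. Values were converted with ε 2.1 × 10^4 M−1 cm−1 to nmol reduced/min/mg Lowry protein; regression was against dose.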
# [5] = tested on: lipid peroxidation (LP) in the livers of mice; experiment: lipid peroxidation; format: in vivo, B6C3F1 male mice; conditions: for slope of regression LP vs Dose: LP as nmoles TBARS/mg protein, dose mg/kg/day; for effect on LP in livers: gavage daily for 13 weeks; for intercept of regression LP vs Dose: regression analysis
# Method in brief: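 Mice (6/group) received daily gavage of test compound (pH 7 aqueous) for 13 weeks and were killed 24 hr post-dose. A 10% w/v liver homogenate in Tris-KCl (pH 7.4) was mixed with 1% phosphoric acid, 0.6% thiobarbituric acid and butylated hydroxyanisole, then heated at 100°C for 45 min. TBARS were extracted into n-butanol and read at 535 nm (ε 1.556 × 10^5 M−1 cm−1), normalised to Lowry protein. Means ± S.D. are reported; regression was against dose.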
# [6] = 410 mg DCA/kg/day, subchronic studies; ref Hassoun et al, 2010a; cited from earlier work
Compound,inhibition of cytochrome c reduction [1],intercept of regression DNA-SSBs vs Dose [2],slope of regression DNA-SSBs vs Dose [2],effect on DNA SSB in livers [2],threshold dose for hepatotoxicity (liver),Liver/body weight ratio ([3]; TCA 12.5 mg/kg/day by gavage for 13 weeks),Liver/body weight ratio ([3]; TCA 25 mg/kg/day by gavage for 13 weeks),Liver/body weight ratio ([3]; TCA 50 mg/kg/day by gavage for 13 weeks),slope of regression SA vs Dose [4],effect on SA production in livers [4],slope of regression LP vs Dose [5],effect on LP in livers [5],intercept of regression LP vs Dose [5],increase in liver/body weight ratio associated with hepatomegaly [6],Liver/body weight ratio ([3]; DCA 7.5 mg/kg/day by gavage for 13 weeks),Liver/body weight ratio ([3]; DCA 15 mg/kg/day by gavage for 13 weeks),Liver/body weight ratio ([3]; DCA 30 mg/kg/day by gavage for 13 weeks)
superoxide dismutase [SOD],91.1%,,,,,,,,,,,,,,,,
"O=C(O)C(Cl)(Cl)Cl [TCA, sodium trichloroacetate]",,0.00152,0.000052,dose-dependent increases,410 mg/kg/day,0.057 ± 0.003,0.055 ± 0.005,0.049 ± 0.005,0.0237,dose-dependent increases,0.0631,dose-dependent increases,0.870 nmoles TBARS/mg protein,,,,
"O=C(O)C(Cl)Cl [DCA, sodium dichloroacetate]",,0.00215,0.000201,dose-dependent increases,154 mg/kg/day,,,,0.1036,dose-dependent increases,0.2041,dose-dependent increases,1.185 nmoles TBARS/mg protein,1.3 fold,0.054 ± 0.009,0.051 ± 0.002,0.053 ± 0.007
